For assay [1], the target named is 5-hydroxytryptamine receptor 1B (Homo sapiens, UniProt P28222). Description: Displacement of [3H]5-hydroxytryptamine from human cloned 5HT1B receptor expressed in CHOK1 cells by liquid scintillation counting. The format is cell-based, CHO-K1. On the technique in general: Loss of bound radioactivity is the signal in a displacement assay; it reports binding, not function.

Assay [2] deals with T1, Muscarinic acetylcholine receptor M2 (Homo sapiens, UniProt P08172).
T1 sequence (P08172 whole entry): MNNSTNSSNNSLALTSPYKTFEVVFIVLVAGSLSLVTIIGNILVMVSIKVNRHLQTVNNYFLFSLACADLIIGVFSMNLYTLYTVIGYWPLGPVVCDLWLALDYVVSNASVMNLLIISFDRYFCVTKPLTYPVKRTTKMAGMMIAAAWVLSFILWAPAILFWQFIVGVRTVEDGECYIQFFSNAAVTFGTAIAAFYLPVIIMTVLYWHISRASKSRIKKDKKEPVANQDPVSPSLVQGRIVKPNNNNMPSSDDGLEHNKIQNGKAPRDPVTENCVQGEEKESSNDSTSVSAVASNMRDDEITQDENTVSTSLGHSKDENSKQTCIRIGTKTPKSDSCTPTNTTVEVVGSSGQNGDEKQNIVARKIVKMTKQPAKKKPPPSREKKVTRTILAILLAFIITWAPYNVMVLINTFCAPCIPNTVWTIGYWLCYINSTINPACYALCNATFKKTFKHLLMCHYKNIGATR
The experiment in a line: Binding affinity to human muscarinic M2 receptor.

The target of assay [3] is Beta-2 adrenergic receptor (Homo sapiens, UniProt P07550). The experiment in a line: Binding affinity to human adrenergic beta2 receptor.
Assay [4] is described as follows: Displacement of [3H]5-hydroxytryptamine from rhesus monkey cloned 5HT1F receptor expressed in African green monkey COS7 cells by liquid scintillation counting. It is filed as cell-based, Macaca mulatta. As to conditions: cos-7. The method, boiled down:
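Rhesus monkey 5-HT1F cloned by PCR into pcDNA3.1 and transiently transfected into COS-7 cells. Membranes prepared by homogenization in 50 mM Tris-HCl, 5 mM EDTA, pH 7.4. Filtered over GF/B and counted by liquid scintillation. Ki calculated via Cheng-Prusoff. Mean of more than two runs in duplicate or triplicate.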

Another assay concerns the target D(2) dopamine receptor (Homo sapiens, UniProt P14416). The experiment in a line: Binding affinity to human dopamine D2 receptor.
Assay [5] addresses Muscarinic acetylcholine receptor M3 (Homo sapiens, UniProt P20309). The experiment in a line: Binding affinity to human muscarinic M3 receptor.
The target in assay [6] is 5-hydroxytryptamine receptor 1D (Homo sapiens, UniProt P28221). The experiment in a line: Displacement of [3H]5-hydroxytryptamine from human cloned 5HT1D receptor expressed in CHOK1 cells by liquid scintillation counting. It is filed as cell-based, CHO-K1. In short, it runs like this: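 Membranes from CHO-K1 cells expressing cloned human 5-HT1D were purchased. Stopped by filtration over GF/B filters and counted by liquid scintillation. Ki derived from IC50 by Cheng-Prusoff. Each value is the mean of more than two runs done in duplicate or triplicate.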

The target in assay [7] is 5-hydroxytryptamine receptor 1B (Oryctolagus cuniculus) (UniProt P49144). The experiment in a line: Agonist activity at rabbit 5HT1B receptor assessed as induction of saphenous vein contraction at 30 uM after 5 mins. It is filed as functional, tissue-based.

Active and inactive are the calls of the source. The rule behind the calls is not given here. Where only a bound is given, the exact number is not on record here.

Chain of 5-hydroxytryptamine receptor 1B (P28222 whole entry): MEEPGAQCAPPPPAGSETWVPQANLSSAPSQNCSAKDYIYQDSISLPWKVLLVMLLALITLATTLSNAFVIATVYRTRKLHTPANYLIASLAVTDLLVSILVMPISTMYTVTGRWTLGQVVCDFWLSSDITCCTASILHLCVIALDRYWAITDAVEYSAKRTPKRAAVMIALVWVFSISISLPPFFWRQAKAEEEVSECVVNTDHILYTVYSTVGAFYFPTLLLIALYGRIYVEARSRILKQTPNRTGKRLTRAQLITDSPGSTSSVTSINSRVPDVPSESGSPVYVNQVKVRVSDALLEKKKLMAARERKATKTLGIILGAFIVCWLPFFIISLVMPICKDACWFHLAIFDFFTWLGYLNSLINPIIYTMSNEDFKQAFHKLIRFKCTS
Chain of Beta-2 adrenergic receptor (P07550 whole entry): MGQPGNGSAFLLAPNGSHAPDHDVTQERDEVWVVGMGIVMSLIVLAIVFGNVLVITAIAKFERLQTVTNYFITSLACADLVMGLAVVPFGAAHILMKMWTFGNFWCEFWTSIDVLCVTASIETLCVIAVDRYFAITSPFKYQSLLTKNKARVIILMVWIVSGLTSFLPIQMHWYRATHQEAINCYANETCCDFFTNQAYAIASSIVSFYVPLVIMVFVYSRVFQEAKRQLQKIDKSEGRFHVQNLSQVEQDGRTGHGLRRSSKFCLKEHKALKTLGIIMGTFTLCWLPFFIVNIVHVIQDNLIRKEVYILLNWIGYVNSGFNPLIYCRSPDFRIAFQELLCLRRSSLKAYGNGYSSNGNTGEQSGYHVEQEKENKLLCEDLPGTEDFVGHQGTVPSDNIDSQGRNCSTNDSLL
Chain of 5-hydroxytryptamine receptor 1B (Oryctolagus cuniculus) (P49144 whole entry): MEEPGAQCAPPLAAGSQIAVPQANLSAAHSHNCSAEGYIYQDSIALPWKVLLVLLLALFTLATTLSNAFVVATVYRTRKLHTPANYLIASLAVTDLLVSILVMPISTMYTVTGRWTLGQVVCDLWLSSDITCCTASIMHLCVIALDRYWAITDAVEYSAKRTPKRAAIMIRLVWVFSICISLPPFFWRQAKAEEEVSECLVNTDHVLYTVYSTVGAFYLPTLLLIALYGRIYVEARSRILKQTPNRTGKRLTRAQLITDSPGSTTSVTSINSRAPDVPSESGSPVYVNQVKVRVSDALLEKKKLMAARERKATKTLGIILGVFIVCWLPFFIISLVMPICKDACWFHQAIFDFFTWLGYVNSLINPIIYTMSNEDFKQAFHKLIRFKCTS
Chain of Muscarinic acetylcholine receptor M3 (P20309 whole entry): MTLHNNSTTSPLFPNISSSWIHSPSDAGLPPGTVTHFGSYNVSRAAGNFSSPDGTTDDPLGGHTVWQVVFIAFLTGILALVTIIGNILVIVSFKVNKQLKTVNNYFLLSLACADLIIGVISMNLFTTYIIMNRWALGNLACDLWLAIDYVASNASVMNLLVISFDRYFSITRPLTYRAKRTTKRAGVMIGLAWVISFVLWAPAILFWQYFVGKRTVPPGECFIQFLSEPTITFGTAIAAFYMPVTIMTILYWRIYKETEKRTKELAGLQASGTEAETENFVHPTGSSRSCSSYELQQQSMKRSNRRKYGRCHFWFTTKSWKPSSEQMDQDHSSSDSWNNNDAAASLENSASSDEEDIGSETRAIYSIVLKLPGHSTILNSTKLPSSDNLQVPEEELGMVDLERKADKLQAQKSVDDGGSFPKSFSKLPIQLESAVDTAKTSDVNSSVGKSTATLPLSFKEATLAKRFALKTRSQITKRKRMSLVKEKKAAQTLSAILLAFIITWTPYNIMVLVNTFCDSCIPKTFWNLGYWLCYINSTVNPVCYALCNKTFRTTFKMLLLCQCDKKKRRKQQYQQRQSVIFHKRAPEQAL
Chain of D(2) dopamine receptor (P14416 whole entry): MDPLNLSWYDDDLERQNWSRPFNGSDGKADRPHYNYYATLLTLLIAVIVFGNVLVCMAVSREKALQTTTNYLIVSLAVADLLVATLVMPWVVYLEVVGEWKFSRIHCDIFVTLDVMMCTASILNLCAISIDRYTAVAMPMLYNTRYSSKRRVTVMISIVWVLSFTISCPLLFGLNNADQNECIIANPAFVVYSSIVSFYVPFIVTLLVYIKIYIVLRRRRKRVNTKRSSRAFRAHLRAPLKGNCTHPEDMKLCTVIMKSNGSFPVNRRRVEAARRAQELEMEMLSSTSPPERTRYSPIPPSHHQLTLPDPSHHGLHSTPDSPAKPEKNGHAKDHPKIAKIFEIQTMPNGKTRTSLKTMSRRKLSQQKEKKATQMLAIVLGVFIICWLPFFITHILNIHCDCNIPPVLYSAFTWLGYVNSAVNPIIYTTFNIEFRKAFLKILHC
Chain of 5-hydroxytryptamine receptor 1D (P28221 whole entry): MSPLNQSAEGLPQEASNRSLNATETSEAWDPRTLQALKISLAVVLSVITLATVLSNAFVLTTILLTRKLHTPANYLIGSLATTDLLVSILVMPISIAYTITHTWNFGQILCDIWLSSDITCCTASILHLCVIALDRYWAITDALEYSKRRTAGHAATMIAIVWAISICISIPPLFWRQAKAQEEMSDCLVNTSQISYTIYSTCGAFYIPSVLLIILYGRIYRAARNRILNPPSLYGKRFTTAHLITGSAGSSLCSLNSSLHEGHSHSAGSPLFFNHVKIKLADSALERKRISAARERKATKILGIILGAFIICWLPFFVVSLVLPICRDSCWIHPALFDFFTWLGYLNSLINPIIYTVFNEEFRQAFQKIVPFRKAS

As a reminder, the Ki is a dissociation constant, usually derived from enzyme kinetics or from competition with a known ligand. The IC50 is the concentration at which inhibition is half-maximal. Consider `O=C(Nc1ccc2[nH]cc(C3CCN(CCCCCCCN4CCC(c5c[nH]c6ccc(NC(=O)c7ccc(F)cc7)cc56)CC4)CC3)c2c1)c1ccc(F)cc1`, for which the figures for the Ki in assay [1], in assay [4] and in assay [6] were 79 nM, more than 10000 nM and 0.3 nM, respectively. Also, the IC50 is 3200 nM in assay [2], more than 10000 nM in assay [3], 700 nM at D(2) dopamine receptor and more than 50000 nM in assay [5]. Besides, the outcome in assay [7] was inactive.

Values taken from ChEMBL document CHEMBL1150432 (J Med Chem, 2008).
